{
  "source": "ChEMBL document CHEMBL5390295",
  "about": "“Isolinderalactone Ameliorates the Pathology of Alzheimer's Disease by Inhibiting the JNK Signaling Pathway” (2023)",
  "key": {"[1]": {"test_system": "PC-12", "assay": "Neuroprotective activity in rat PC12 cells assessed as reversal of Abeta1-42 decreased in Bcl-2 expression level at 10 uM preincubated for 3 hrs followed by Abeta1-42 induction and measured after 24 hrs by Western blot analysis", "format": "functional, cell-based", "conditions": "time 27.0 hrs", "in_short": "(§1)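 Aβ1–42 challenge in PC12 cells was 10 μM for 24 h after 3 h pretreatment at 10 μM. SP600125 (1.25 μM) was added 0.5 h before pretreatment where used. Cells were lysed in RIPA and protein measured by BCA. Blotting used PVDF transfer, 5% BSA/TBST block for 2 h, primaries 1:1000 overnight at 4 °C, and HRP secondary for 2 h. Bcl-2/Bax ratio and band intensities were quantified.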"}, "[2]": {"test_system": "PC-12", "assay": "Neuroprotective activity against in Abeta1-42 induced rat PC12 cells assessed as effect on ERK protein level at 10 uM preincubated for 3 hrs followed by Abeta1-42 induction and measured after 24 hrs by Western blot analysis", "format": "functional, cell-based", "conditions": "time 27.0 hrs", "in_short": "as §1"}, "[3]": {"test_system": "PC-12", "assay": "Neuroprotective activity against Abeta1-42 induced rat PC12 cells assessed as effect on Bcl2/Bax ratio level at 10 uM preincubated for 3 hrs followed by Abeta1-42 induction and measured after 24 hrs in the presence of SP600125 by Western blot analysis", "format": "functional, cell-based", "conditions": "time 27.0 hrs", "in_short": "as §1"}, "[4]": {"test_system": "PC-12", "assay": "Neuroprotective activity against Abeta1-42 induced rat PC12 cells assessed as reduction in LDH release at 10 uM preincubated for 3 hrs followed by Abeta1-42 induction and measured after 24 hrs by LDH release assay", "format": "functional, cell-based", "conditions": "time 27.0 hrs", "in_short": "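PC12 cells were pretreated 3 h with 10 μM, then incubated 24 h with or without 10 μM Aβ1–42. LDH released into the supernatant was measured.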"}, "[5]": {"test_system": "PC12", "assay": "Restoration of mitochondrial membrane potential in Abeta1-42 induced rat PC12 cells at 10 uM preincubated for 3 hrs followed by Abeta1-42 induction and measured after 24 hrs by JC-1 staining based analysis", "format": "cell-based", "conditions": "time 27.0 hrs", "in_short": "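PC12 cells pretreated 3 h, then exposed to 10 μM Aβ1–42 oligomer for 24 h. Cells were loaded with JC-1 (10 μg/mL, serum-free medium) for 30 min at 37 °C and washed twice in PBS. Plate-reader fluorescence was read as red (ex 560/em 595) and green (ex 485/em 535); Δψm = red/green ratio, normalized to control. Mean ± SEM, three experiments.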"}, "[6]": {"test_system": "Mus musculus", "assay": "Anti-alzheimer activity in cortex of APP/PS1 dE9 double transgenic mouse model assessed as reduction in neuronal apoptosis at 1 to 10 mg/kg, ip administered once daily for 30 consecutive days by immunofluorescence analysis", "format": "functional, organism-based", "conditions": "dose 1-10 mg/kg, time 30.0 day", "in_short": "(§2)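 Brains from dosed female APP/PS1 mice (10 months) were fixed in 4% paraformaldehyde at 4 °C for 24–48 h, taken through a sucrose gradient and OCT, and cut into 15 μm sections. Sections were permeabilized with 0.3% Triton X-100, blocked in 10% BSA for 1 h, and incubated with primary antibody overnight at 4 °C (1:200). Secondary was 1:500 for 1 h at 25 °C, with DAPI counterstain and confocal imaging, in triplicate.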"}, "[7]": {"test_system": "Mus musculus", "assay": "Anti-alzheimer activity in hippocampus of APP/PS1 dE9 double transgenic mouse model assessed as increase in the level of Bcl-2 at 10 mg/kg, ip administered once daily for 30 consecutive days by Western blot analysis", "format": "functional, organism-based", "conditions": "time 30.0 day", "in_short": "(§3)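 Hippocampal homogenates from dosed APP/PS1 mice were extracted in RIPA and protein measured by BCA. Samples were run by SDS electrophoresis, transferred to 0.22 μm PVDF for 90 min, blocked with 5% BSA in TBST for 2 h at RT, and probed with primaries 1:1000 overnight at 4 °C. HRP secondary was applied for 2 h at RT.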"}, "[8]": {"test_system": "Mus musculus", "assay": "Anti-alzheimer activity against APP/PS1 dE9 double transgenic mouse model assessed as increase in platform crossings at 10 mg/kg, ip administered once daily for 30 consecutive days […] by morris water maze test", "format": "functional, organism-based", "in_short": "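Female APP/PS1 mice, 10 months old, about 30 g, 10 per group. Dosing was intraperitoneal in 1× PBS, once daily for one month (1 or 10 mg/kg test; 5 mg/kg donepezil). WT and untreated APP/PS1 controls got PBS. Morris water maze: training days 1–4, averaged escape latency. Day-5 probe trial ran 60 s with the platform removed, recording platform crossings and time per quadrant. Mean ± SEM.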"}, "[9]": {"test_system": "PC-12", "assay": "Neuroprotective activity against Abeta1-42 induced rat PC12 cells assessed as reduction in ROS level at 10 uM preincubated for 3 hrs followed by Abeta1-42 induction and measured after 24 hrs by y DCFH2-DA probe based analysis", "format": "functional, cell-based", "conditions": "time 27.0 hrs", "in_short": "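PC12 cells were pretreated 3 h at 10 μM, then given 10 μM Aβ1–42 for 24 h. Cells were loaded with DCFH-DA 10 μM in FBS-free DMEM for 30 min in the dark and washed. Fluorescence was read at Ex 488/Em 525 nm.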"}, "[10]": {"test_system": "Mus musculus", "assay": "Anti-alzheimer activity in hippocampus of APP/PS1 dE9 double transgenic mouse model assessed as decrease in the level of caspase-3 activation at 10 mg/kg, ip administered once daily for 30 consecutive days by Western blot analysis", "format": "functional, organism-based", "conditions": "time 30.0 day", "in_short": "as §3"}, "[11]": {"test_system": "Mus musculus", "assay": "Anti-alzheimer activity in hippocampus of APP/PS1 dE9 double transgenic mouse model assessed as increase in the level of PSD95 at 10 mg/kg, ip administered once daily for 30 consecutive days by Western blot analysis", "format": "functional, organism-based", "conditions": "time 30.0 day", "in_short": "as §3"}, "[12]": {"test_system": "PC-12", "assay": "Neuroprotective activity against Abeta1-42 induced rat PC12 cells assessed as increase in cell viability at 10 uM preincubated for 3 hrs followed by Abeta1-42 induction and measured after 24 hrs in the presence of SP600125 by MTT assay", "format": "functional, cell-based", "conditions": "time 27.0 hrs", "in_short": "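PC12 cells were seeded at 5×10^3/well and pretreated 3 h with test compound (range or 10 μM), with or without SP600125 1.25 μM for 0.5 h beforehand. Cells were then exposed to 10 μM Aβ1–42 oligomers for 24 h. MTT 0.5 mg/mL was added for 3–4 h, formazan dissolved in DMSO, and absorbance read at 570 nm. Viability is given as % of control.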"}, "[13]": {"test_system": "Mus musculus", "assay": "Anti-alzheimer activity in hippocampus of APP/PS1 dE9 double transgenic mouse model assessed as reduction in amyloid beta plaque deposition at 1 to 10 mg/kg, ip administered once daily for 30 consecutive days by immunofluorescence staining", "format": "functional, organism-based", "conditions": "dose 1-10 mg/kg, time 30.0 day", "in_short": "as §2"}, "[14]": {"test_system": "Mus musculus", "assay": "Anti-alzheimer activity against APP/PS1 dE9 double transgenic mouse model assessed as improvement in exploratory behavior at 1 to 10 mg/kg, ip administered once daily for 30 consecutive days measured on day 1 by novel object recognition test", "format": "functional, organism-based", "conditions": "dose 1-10 mg/kg, time 31.0 day", "in_short": "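Same mouse cohort and ip PBS dosing schedule (1 or 10 mg/kg; donepezil 5 mg/kg). Novel object recognition: two objects, 5 min session, with exploration frequency and duration scored within 2–3 cm of objects. After 24 h one object was replaced by a novel object and a second 5 min session was recorded.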"}},
  "note": "The source made the active and inactive calls. The rule behind the calls is not given here.",
  "data": [
    {"smiles": "C=C[C@@]1(C)Cc2occ(C)c2[C@@H]2OC(=O)C(=C)[C@@H]21", "note": "[ISOLINDERALACTONE]", "values": [
      {"measurement": "Activity", "setting": "[1]", "result": "Active"},
      {"measurement": "Activity", "setting": "[2]", "result": "inactive"},
      {"measurement": "Activity", "setting": "[3]", "result": "inactive"},
      {"measurement": "Activity", "setting": "[4]", "result": "Active"},
      {"measurement": "Activity", "setting": "[5]", "result": "Active"},
      {"measurement": "Activity", "setting": "[6]", "result": "Active"},
      {"measurement": "Activity", "setting": "[7]", "result": "Active"},
      {"measurement": "Activity", "setting": "[8]", "result": "Active"},
      {"measurement": "Activity", "setting": "[9]", "result": "Active"},
      {"measurement": "Activity", "setting": "[10]", "result": "Active"},
      {"measurement": "Activity", "setting": "[11]", "result": "Active"},
      {"measurement": "Activity", "setting": "[12]", "result": "inactive"},
      {"measurement": "Activity", "setting": "[13]", "result": "Active"},
      {"measurement": "Activity", "setting": "[14]", "result": "Active"}
    ]}
  ]
}
